Measured values as given in ChEMBL document CHEMBL1165983, “Regio- and stereospecific synthesis of mono-beta-d-glucuronic acid derivatives of combretastatin A-1” (J Nat Prod, 2010).

What was measured:
DU-145 = assay: Cytotoxicity against human DU145 cells by SRB assay; type: functional
SK-OV-3 = assay: Cytotoxicity against human SKOV3 cells by SRB assay; type: functional
NCI-H460 = assay: Cytotoxicity against human NCI-H460 cells by SRB assay; type: functional
[1] = Inhibition of bovine brain tubulin assembly after 20 mins; set-up: species or system Bos taurus
How it was run: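 Bovine brain tubulin (10 µM) was preincubated with varying compound concentrations in glutamate buffer at 30 °C and then cooled to 0 °C. GTP was added, and the mixtures were warmed to 30 °C in a recording spectrophotometer. Assembly was followed turbidimetrically.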

Question: Which GI50 (DU-145) does the source give for `COc1ccc(/C=C\c2cc(OC)c(OC)c(OC)c2)cc1O` [COMBRETASTATIN A4] here?
Answer: 0.001 µM

Question: Which GI50 (SK-OV-3) does the source give for `COc1cc(/C=C/c2ccc(OC)c(O[C@@H]3O[C@H](C(=O)O)[C@@H](O)[C@H](O)[C@H]3O)c2O)cc(OC)c1OC` here?
Answer: > 85 µM

Question: And the GI50 (DU-145)?
Answer: > 98 µM

Question: What about the GI50 (NCI-H460) of the same compound?
Answer: 26 µM

Question: With `COc1ccc(/C=C\c2cc(OC)c(OC)c(OC)c2)c(O)c1O` [COMBRETASTATIN A-1] as the compound, how does the IC50 [1] read?
Answer: 1.1 µM

Question: And the GI50 (DU-145)?
Answer: 0.013 µM

Question: And the GI50 (NCI-H460)?
Answer: 0.046 µM

Question: With `COc1ccc(/C=C/c2cc(OC)c(OC)c(OC)c2)c(O[C@@H]2O[C@H](C(=O)O)[C@@H](O)[C@H](O)[C@H]2O)c1O` as the compound, how does the GI50 (SK-OV-3) read?
Answer: 30 µM

Question: What about the GI50 (DU-145) of the same compound?
Answer: > 88 µM

Question: And the GI50 (NCI-H460)?
Answer: 26 µM

Question: For `COc1ccc(/C=C\c2cc(OC)c(OC)c(OC)c2)c(O[C@@H]2O[C@H](C(=O)O)[C@@H](O)[C@H](O)[C@H]2O)c1O`, which GI50 (SK-OV-3) is on record?
Answer: 2.3 µM

Question: What about the GI50 (DU-145) of the same compound?
Answer: 4.4 µM

Question: What about the GI50 (NCI-H460) of the same compound?
Answer: 3 µM

Question: With `COc1cc(/C=C\c2ccc(OC)c(O[C@@H]3O[C@H](C(=O)O)[C@@H](O)[C@H](O)[C@H]3O)c2O)cc(OC)c1OC` as the compound, how does the GI50 (SK-OV-3) read?
Answer: 2.1 µM

Question: What about the GI50 (DU-145) of the same compound?
Answer: 3.3 µM

Question: What about the GI50 (NCI-H460) of the same compound?
Answer: 1.8 µM
